Compounds with a hit are over-represented: about 4.9% of the library has one in this group of screens.
STAT3 inh-1 – IL-6 driven STAT3 reporter inhibitors, primary screen, U3A cells, luciferase, luminescence, MLSCN library. inhibition, % at 5.5 µM. AID 862, 2007. IL-6 STAT3-luciferase reporter; host cell line lacks STAT1. hit rate 0.89% among 190,000;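 active = inhibition above the mean inhibition across all screened compounds plus 3 SD, cut at about 44% in these data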
NF-kB neuron act – activators of NF-kB expression in neurons, primary screen, cell-based, HTS. AID 1239, 2008. fold change at 12.5 µM. hit rate 1.6% among 190,000. human neuronal cells, NF-kB reporter expression; active compounds read high; in the data active = fold change above about 3.3
STAT1 act – STAT1 signaling activators, primary screen, cell-based, HTS, luciferase reporter; activation (% of control), % at 5.5 µM; NIH 3T3 STAT1-luciferase reporter, IFN-gamma, luminescence; 100% = IFN-gamma alone, no compound; hit rate 2.6% among 200,000;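 active = activation above the screen-wide mean activation plus 3 SD, cut at about 130% in these data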
STAT3 act – IL-6 driven STAT3 reporter potentiators, primary screen, U3A cells, luciferase, luminescence, MLSCN library; IL-6 STAT3-luciferase reporter; 100% = signal with IL-6 EC80 alone; activation (% of control), % at 5.6 µM; hit rate 0.91% among 190,000;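 active = activation above the screen-wide mean of compound activation plus 3 SD, cut at about 130% in these data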
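Material: STAT1-lacking human U3A cells, STAT3 luciferase reporter | Benchmarks: IL-6-only wells as 100% reference | Probe or stimulus: IL-6 (33 ng/mL) | Timing: Compound 1 h, then IL-6 6 h at 37 °C | Detection: Luminescence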
APP 5'UTR act – activators of APP 5'UTR luciferase reporter, primary screen, SH-SY5Y cells | SH-SY5Y APP 5'UTR luciferase reporter, luminescence; zero percent = DMSO vehicle wells | activation, % at 2 µM | hit rate 1% among 190,000 | AID 1276, 2008;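 active = activation above a set limit, based on mean plus 3 SD of controls, cut at about 140% in these data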
STAT1 inh – STAT1 signaling inhibitors, primary screen, cell-based, HTS, luciferase reporter | NIH 3T3 STAT1-luciferase reporter, IFN-gamma, luminescence | inhibition, % at 5.5 µM | hit rate 0.35% among 200,000 | AID 920, 2007;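 active = inhibition above a set limit, the mean inhibition across all tested compounds plus 3 SD, cut at about 34% in these data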
STAT3 inh-2 – STAT3 reporter inhibitors, retest of hits, confirmation, U3A cells, luciferase, luminescence; shares compounds with STAT3 inh-1; IL-6 STAT3 luciferase reporter; cell line lacks STAT1; inhibition, % at 5.7 µM; hit rate 45% among 1,200; AID 1265, 2008;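 active = inhibition above the hit cutoff computed for the primary STAT3 screen, cut at about 44% in these data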
NFkB inh 2 – NF-kB reporter inhibitors in human cells, confirmation, counter-screen for STAT3 inhibitor project, cell-based, HEK293T, luciferase, TNF-alpha stimulus. shares compounds with STAT3 inh-1. TNF-alpha induced. inhibition, % at 5.7 µM. hit rate 36% among 1,200. AID 1308, 2008;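 active = inhibition above the mean of solvent-only control wells plus 3 SD, cutoff set per campaign, cut at about 13% in these data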
STAT1 inh 2 – STAT1 reporter inhibitors, IFN-gamma induced, confirmation, counter-screen for STAT3 inhibitor project, cell-based, NIH 3T3, luciferase luminescence | shares compounds with STAT3 inh-1 | NIH 3T3 STAT1-luciferase reporter | inhibition, % at 5.7 µM | hit rate 27% among 1,200 | AID 1317, 2008;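 active = inhibition above the mean plus 3 SD of solvent-only control wells, limit set per screening run, cut at about 16% in these data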
Numbers stand for hits; . = inactive; / = no result shown.

SMILES	STAT3 inh-1	NF-kB neuron act	STAT1 act	STAT3 act	APP 5'UTR act	STAT1 inh	STAT3 inh-2	NFkB inh 2	STAT1 inh 2
COc1ccc2cc(-c3cc(C(=O)OCC(=O)NC4CCS(=O)(=O)C4)c4ccccc4n3)ccc2c1 (stereo not drawn)	62	.	.	.	.	.	.	.	.
Cc1oc(-c2ccc3c(c2)OCCO3)cc1C(=O)O	64	.	.	.	.	.	93	56	74
CC(C)Oc1ccc(/C=N/NC(N)=S)cc1	.	.	.	.	.	.	/	/	/
O=C(Nc1ccc(NC(=S)NC(=O)c2ccccc2Cl)cc1)c1cccc(Cl)c1	.	/	.	.	.	.	/	/	/
Cc1nc(CN(C)C(=O)c2cc(COc3ccc4ncccc4c3)on2)cs1	71	.	.	.	.	.	62	19	24
CCC(C)NC(=O)c1ccccc1-c1nc2ccccc2[nH]1 (stereo not drawn)	.	.	.	.	.	.	/	/	/
Fc1ccc(NC(=S)Nc2ccc(Cl)cc2Cl)cc1	44	.	.	.	.	.	.	.	.
COCCNC(=O)CC(=O)N/N=C/c1ccc(C(=O)OC)cc1	.	.	.	.	.	.	/	/	/
CCOC(=O)c1c(C)nc(C)c(C(=O)OCC)c1-c1ccccc1	.	.	.	.	.	.	/	/	/
O=C(O)/C=C/C(=O)NC1CCCCC1	.	.	.	.	.	.	/	/	/
CNC(=S)NCCC(c1ccccc1)c1ccccc1	.	.	.	.	.	.	/	/	/
O=c1c2ccccc2nc(N/N=C/c2ccc(O)cc2)n1O	52	.	.	.	.	.	.	16	34
Cc1nc(SCC(=O)Nc2c(C)nn(C)c2C)c2cnn(-c3ccccc3)c2n1	43.9	.	.	.	.	.	.	.	.
O=C(NNC(=O)C(c1ccccc1)c1ccccc1)c1ccccn1	.	.	.	.	.	.	/	/	/
CCCCc1ccc(/C=C(\C#N)C(N)=S)s1	44	.	.	.	.	.	.	.	17
CC1Cc2cc(-c3csc(NC(=O)Cc4cccs4)n3)ccc2N1S(C)(=O)=O (stereo not drawn)	79	.	.	.	.	.	79	29	.
COc1ccc(CNC(=O)Cc2nn(C)c(=O)c3ccccc23)cc1	51	.	.	.	.	.	48	13	25
CCC(C)NC(=S)Nc1ccc(C(=O)OC)cc1 (stereo not drawn)	55	/	.	.	.	.	53	.	.
Cc1ccc(S(=O)(=O)n2nc(C)cc2C)cc1	.	.	.	.	.	.	/	/	/
COc1cc(NC(=O)c2ccc([N+](=O)[O-])o2)ccc1NC(=O)c1cccs1	44	.	.	.	.	.	.	.	.
O=C(Nc1ccc2c(c1)CCC2)C1CCN(c2c3c(nc4ncnn24)CCC3)CC1	.	.	.	.	.	.	/	/	/
Cc1ccc2nc(-c3ccc(NC(=O)C4CCCO4)cc3)[nH]c2c1 (stereo not drawn)	72	3.8	.	.	.	.	.	.	.
CNc1oc(-c2ccccc2)nc1C#N	.	.	.	.	.	.	/	/	/
COc1cccc2c1OCC/C2=N\NC(=O)C(C)Oc1ccc([N+](=O)[O-])cc1 (stereo not drawn)	.	.	.	.	.	.	/	/	/
Cc1cnc(NC(=O)c2nn(C)cc2[N+](=O)[O-])s1	58	.	.	.	.	.	.	.	.
SMILES	STAT3 inh-1	NF-kB neuron act	STAT1 act	STAT3 act	APP 5'UTR act	STAT1 inh	STAT3 inh-2	NFkB inh 2	STAT1 inh 2
CCCN1CCN(C(=O)c2cc(COc3ccc4ncccc4c3)on2)CC1	.	.	.	.	.	.	/	/	/
O=C(Nc1nc(-c2ccc(S(=O)(=O)N3CCCC3)cc2)cs1)c1cccs1	46.9	.	.	.	/	.	.	.	17.0
CCOC(=O)C1CCN(c2ncnc3c2cnn3-c2ccccc2)CC1	.	.	.	.	.	.	/	/	/
O=C(CSC1=NCCS1)Nc1ccnc2ccccc12	64	.	.	.	.	.	75	21	24
CN(C)c1ccc(C=Nc2ccccc2C(N)=O)cc1	45	3.7	135	.	166	.	.	.	.
c1ccc(CCNc2ncnc3ccccc23)cc1	89.8	.	.	.	.	.	82.8	22.9	.
COc1cc(OC)cc(-n2nnnc2SCC(=O)Nc2nc3c(s2)CCCC3)c1	.	.	.	.	.	.	/	/	/
Cn1nc(CC(=O)Nc2cccc3ncccc23)c2ccccc2c1=O	46	.	.	.	.	.	.	.	17
O=C(O)c1cc(-c2ccccc2)n(-c2ccc(Cl)cc2)n1	.	.	.	.	.	.	/	/	/
CN1CCN(NC(=O)CN2C(=O)/C(=C/c3ccccc3Cl)SC2=S)CC1	.	.	.	.	.	.	/	/	/
OCC1(Cc2ccc(Cl)cc2)CCN(Cc2ccc(Oc3ncccn3)cc2)CC1	.	.	.	.	.	.	/	/	/
COc1cccc(C(=O)Cn2c(=N)n(C)c3ccccc32)c1	45.9	4.39	.	.	228.7	.	.	.	.
O=C(NCc1cccnc1)c1ccc(-c2cc3ccccc3oc2=O)cc1	46	.	.	.	.	.	.	.	.
COc1ccc(-c2[nH]ncc2CN(CCO)CC23CC4CC(CC(C4)C2)C3)c(OC)c1	.	.	.	.	.	.	/	/	/
CCOC(=O)c1ccc(NC(=O)c2cccc(S(=O)(=O)N3CCOCC3)c2)cc1	58.1	.	.	.	.	.	.	.	.
COc1ccc(NC(=S)NCCc2c(C)[nH]c3ccc(OC)cc23)cc1	.	.	.	.	.	.	/	/	/
Cc1ccc(CN2CCN(/N=C\C=C\c3ccccc3)CC2)cc1	.	.	.	.	.	.	/	/	/
C/C(CC1CC2=C(CC1(C)C)C(C)(C)CCC2)=N\NC(N)=S (stereo not drawn)	.	.	.	.	.	.	/	/	/
Cc1ccc(C(=O)/C=C/Nc2ccc3c(c2)OCO3)cc1	56	6	132	.	.	.	.	.	.
